An excerpt weighted towards active compounds, which were near 2.6% of everything screened.
PG9 Ab binder: binds the HIV-1 gp120 antibody PG9; TR-FRET gp120-PG9 antibody binding; inhibition, % at 6.7 µM; 360,000 tested, 0.43% active; AID 624416; in the data active = inhibition above about 8.5%
NR2E3 ag-1: NR2E3 (human) agonism. inhibition of corepressor binding, % at 4.78 µM. AID 2300. 320,000 tested, 0.12% active. GST-NR2E3/biotin-RetCOR TR-FRET, 1536-well;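 active = percent inhibition above the cutoff of mean plus 3 SD of all tested compounds, set per screening campaign, cut at about 20% in these data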;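 note: 0% = DMSO wells and 100% = biotin wells as full block of FRET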
Target sequence (Q9Y5X4 whole entry, looked up): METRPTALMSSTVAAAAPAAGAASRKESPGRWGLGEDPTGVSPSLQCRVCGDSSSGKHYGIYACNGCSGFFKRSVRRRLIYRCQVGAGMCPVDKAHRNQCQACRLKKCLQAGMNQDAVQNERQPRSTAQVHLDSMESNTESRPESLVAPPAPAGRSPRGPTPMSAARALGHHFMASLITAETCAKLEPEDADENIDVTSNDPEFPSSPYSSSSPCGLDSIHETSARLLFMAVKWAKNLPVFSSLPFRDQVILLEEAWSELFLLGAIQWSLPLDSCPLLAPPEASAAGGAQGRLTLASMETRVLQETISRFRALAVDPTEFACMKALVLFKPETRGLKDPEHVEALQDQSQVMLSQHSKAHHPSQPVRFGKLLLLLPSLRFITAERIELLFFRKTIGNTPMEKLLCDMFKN
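Material – GST-tagged NR2E3 plus biotinylated RetCOR corepressor · Quantity – NR2E3 fusion 1.35 nM · Times – 5 h incubation at 4 °C · Medium – pH 7.5 Tris-based buffer · Technique – TR-FRET, Eu(K)-anti-GST donor, streptavidin-D2 acceptor, ex 340, em 617/671 nm · Benchmarks – high control biotin, low control 0.6% DMSO · Format – 1536-well plates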
NR2E3 ag-2: human photoreceptor-specific nuclear receptor agonism; CHO-S Gal4-NCOR/VP16-NR2E3 two-hybrid, luciferase; inhibition of corepressor binding, % at 3.98 µM; 360,000 tested, 0.35% active; AID 602229;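 active = inhibition above the mean of all tested compounds plus 3 SD, cut at about 70% in these data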;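 note: 0% = DMSO with NR2E3 transfected cells and 100% = cells lacking NR2E3 construct; higher means lower luciferase signal from less NR2E3 corepressor binding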
rCAG binder: r(CAG) repeat RNA binding | TO-PRO-1 dye displacement fluorescence | inhibition, % at 3 µM | 370,000 tested, 1.3% active;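 active = inhibition above the plate cutoff, the mean of all test compounds on that plate plus 3 SD, cut at about 35% in these data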;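 note: 0% = DMSO alone and 100% = 100 µM mitoxantrone as full dye displacement; higher means more dye released from RNA so lower well fluorescence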
NR1D1 modulator: modulators of human Rev-erb alpha DNA binding. P20393. Rev-erbα–FITC-DNA binding, fluorescence polarization, 90 min. activity, % at 10 µM. 370,000 tested, 0.79% active;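 active = activity above about 14%, limit read from the data; passing the limit was not always enough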;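 note: 0% = DMSO wells with 35 nM protein and 100% = DMSO wells with 750 nM protein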
Rev-erbA confirm: confirmation of modulators of human Rev-erb alpha DNA binding | 3,000 tested, 61% active | shares compounds with NR1D1 modulator | activation, % at 25 µM | Rev-erb alpha FITC-DNA binding, fluorescence polarization, 90 min;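 active = activation at or above a set limit, or at least 3 SD above the negative control mean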;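 note: 0% = 35 nM protein with DMSO and 100% = 750 nM protein high control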
RORg DNA counter: counter-screen for Rev-erb alpha modulators: RORgamma DNA binding | shares compounds with NR1D1 modulator | AID 1259320 | IC50, µM | 910 tested, 8% active | purified RORgamma protein-FITC-DNA binding, fluorescence polarization;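 active = Compounds whose fitted half-maximal concentration for disrupting protein-DNA binding is below 10 micromolar; the record names Rev-erb in its text, so the target is in doubt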
* = called active by the depositor; i = inactive; nt = no result given.

SMILES	PG9 Ab binder	NR2E3 ag-1	NR2E3 ag-2	rCAG binder	NR1D1 modulator	Rev-erbA confirm	others
CCOc1ccc(N=Cc2c(O)n(Cc3ccccc3)c(=S)[nH]c2=O)cc1	1.5	1.1	11.8	8.2	41.2*	9.6
CC(C)NP(=O)(NC(C)C)OP(=O)(NC(C)C)NC(C)C	-0.1	0.2	1.4	0.8	-9.5	nt
C=C1C(C)C2C(Cc3ccccc3)NC(=O)C23OC(=O)/C=C/C(O)CCCC(C)C/C=C/C3C1O (centres undefined)	-3.0	nt	27.8	0.8	-3.4	nt
Cc1c(C(=O)c2cccc3ccccc23)c2cccc3c2n1[C@H](CN1CCOCC1)CO3	-3.1	5.0	-35.4	7.0	26.8*	15.7*
CCN(CC)c1ccc(C=C2C(=O)N(C)C(=S)N(C)C2=O)o1	-3.2	-2.3	-0.6	-2.5	34.5*	15.2
Cc1cc(C)cc(N2C(=O)/C(=C\c3ccc(N4CCN(C)CC4)o3)C(=O)NC2=S)c1	-6.1	-0.5	-4.3	-22.1	17.1*	11.3
Cc1c(N=Nc2c(O)[nH]c(=S)[nH]c2=O)c(=O)n(-c2ccccc2)n1C	-8.7	-4.4	-13.5	-0.2	1.3	nt
CCOC(=O)C1CCCN(c2ccc([N+](=O)[O-])c3nonc23)C1 (centres undefined)	-0.7	nt	8.4	i	57.5*	57.1*	RORg DNA counter=2.47*
CN1C(=O)NC(=O)C2(CCCC2)C1=O	-3.4	nt	-14.2	1.9	-10.7	nt
CCN(CC)c1ccc(/C=C2\C(=O)NC(=S)N(C)C2=O)o1	-10.3	-4.3	-115.4	-106.1	57.0*	62.4*	RORg DNA counter=>40
C1CCC(NC2CCCCC2)CC1	0.4	-1.0	-4.2	-0.8	-5.0	nt
Nc1c2c(nc3ccccc13)CCN(Cc1ccccc1)C2	-0.8	-1.3	-22.5	-52.7	32.5*	33.8*	RORg DNA counter=>40
CCOc1ccc2nc(N=Nc3c(O)[nH]c(=S)[nH]c3=O)sc2c1	-5.1	-1.4	-30.9	29.9	24.6*	36.2*	RORg DNA counter=i
Cc1ccc(/C=C2\C(=O)NC(=S)N(c3ccc(F)cc3)C2=O)o1	2.0	nt	3.5	26.1	0.7	nt
CC(C)NC1C2CCC(CC2)C1(O)c1ccc(Cl)c(Cl)c1 (centres undefined)	0.8	nt	-14.9	5.8	3.5	nt
CC(C)CC(C)N (centres undefined)	-0.8	1.5	-10.5	1.4	18.9*	-2.6
CC(NC(=O)N1CC1(C)C)c1ccccc1 (centres undefined)	-1.4	nt	-0.1	2.0	4.1	nt
N#CC1C(C#N)C2CCC1C1C2N1c1ccccc1 (centres undefined)	1.0	nt	18.6	5.3	-3.7	nt
O=C1NC(=O)C(=Cc2ccc(N3CCOCC3)o2)C(=O)N1	-5.8	-6.5	-10.2	-78.5	29.7*	28.3*
O=C(O)c1ccccc1-c1c2cc(Br)c(=O)cc-2oc2[c]([Hg])c(O)c(Br)cc12	nt	nt	nt	nt	117.8*	79.5*
C1=C(c2c[nH]c3ccccc23)CCN(Cc2ccccc2)C1	-1.0	1.5	-18.7	4.2	0.7	nt
COc1cc2c(cc1OC)-c1c3c(cc4c1[C@@H](C2)N(C)CC4)OCO3	-8.1	-1.1	-54.6	1.3	15.4*	-3.4
CCOC(=O)c1sc(N=Nc2c(O)[nH]c(=O)[nH]c2=O)c(C(=O)OCC)c1C	nt	3.4	nt	nt	nt	nt
ClCCN1CCSCC1	1.1	nt	-19.0	-0.9	1.4	nt
CCCC(C)CC1(CCO)C(=O)NC(=S)NC1=O (centres undefined)	0.3	nt	-27.8	0.9	-1.4	nt
SMILES	PG9 Ab binder	NR2E3 ag-1	NR2E3 ag-2	rCAG binder	NR1D1 modulator	Rev-erbA confirm	others
O=[N+]([O-])c1ccc(NC2CCCC2)c2ccncc12	nt	2.3	8.0	nt	nt	nt
O=c1[nH]c(=O)n(Cc2ccc(F)cc2)c(O)c1C=Nc1ccc(Cl)cc1	1.3	2.7	-5.1	2.8	125.0*	9.5
Cc1ccc(-n2c(O)c(/C=N/c3ncc(Br)cc3Br)c(=O)[nH]c2=O)cc1	-1.2	2.6	-22.1	3.0	131.3*	143.5*	RORg DNA counter=>40
O=C(CN1CCOCC1)c1cccc2ccccc12	-0.5	1.8	-2.9	5.8	6.6	nt
O=[N+]([O-])c1ccc(N2CCCC2)c2ccncc12	-6.5	-1.4	-5.8	3.0	35.8*	35.4*	RORg DNA counter=>40
CCOc1ccc2nc(N=Nc3c(O)[nH]c(=O)[nH]c3=O)sc2c1	-6.8	-1.5	-1.1	3.3	25.4*	15.9
COP(=O)(OC)OC=C(Cl)Cl	0.0	nt	nt	2.0	-14.1	nt
CCN(CC)c1ccc(/C=C2\C(=O)NC(=S)N(c3ccc(OC)cc3OC)C2=O)o1	nt	-2.6	-18.5	nt	nt	nt
CN1C(=O)C(=Cc2ccc(N3CCCCC3)o2)C(=O)N(C)C1=S	-3.9	-3.8	-51.4	2.6	40.4*	47.2*	RORg DNA counter=>40
CN1C(=O)C(=Cc2ccc(SC3CCCCC3)o2)C(=O)N(C)C1=O	-2.2	-1.8	-33.6	12.8	-4.3	nt

Screening data deposited in PubChem by several laboratories.
